Some results are limits rather than exact numbers.

This is an account of results in ChEMBL document CHEMBL1131058, “Studies on quinazolines and 1,2,4-benzothiadiazine 1,1-dioxides. 8.1, 2 synthesis and pharmacological evaluation of tricyclic fused quinazolines and 1,2,4-benzothiadiazine 1,1-dioxides as potential alpha1-adrenoceptor antagonists” (J Med Chem, 1998).

Assay [1] deals with T1, Adrenergic receptor alpha-1 (Rattus norvegicus, UniProt P15823+P23944+P43140).
T1 sequence (P15823 whole entry): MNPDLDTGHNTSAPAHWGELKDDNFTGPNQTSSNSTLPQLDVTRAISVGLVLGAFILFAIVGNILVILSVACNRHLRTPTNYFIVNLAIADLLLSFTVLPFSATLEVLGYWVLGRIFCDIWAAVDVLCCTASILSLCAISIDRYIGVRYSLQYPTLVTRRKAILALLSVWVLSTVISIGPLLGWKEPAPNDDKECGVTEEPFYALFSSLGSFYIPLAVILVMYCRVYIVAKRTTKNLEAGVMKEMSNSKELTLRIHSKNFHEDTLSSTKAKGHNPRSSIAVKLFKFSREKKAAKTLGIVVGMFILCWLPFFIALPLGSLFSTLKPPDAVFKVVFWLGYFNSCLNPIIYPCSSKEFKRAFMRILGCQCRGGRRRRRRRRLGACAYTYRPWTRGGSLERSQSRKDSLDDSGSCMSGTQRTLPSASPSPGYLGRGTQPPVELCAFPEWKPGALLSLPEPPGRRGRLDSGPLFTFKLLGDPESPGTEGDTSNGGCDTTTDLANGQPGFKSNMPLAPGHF
T1 sequence (P23944 whole entry): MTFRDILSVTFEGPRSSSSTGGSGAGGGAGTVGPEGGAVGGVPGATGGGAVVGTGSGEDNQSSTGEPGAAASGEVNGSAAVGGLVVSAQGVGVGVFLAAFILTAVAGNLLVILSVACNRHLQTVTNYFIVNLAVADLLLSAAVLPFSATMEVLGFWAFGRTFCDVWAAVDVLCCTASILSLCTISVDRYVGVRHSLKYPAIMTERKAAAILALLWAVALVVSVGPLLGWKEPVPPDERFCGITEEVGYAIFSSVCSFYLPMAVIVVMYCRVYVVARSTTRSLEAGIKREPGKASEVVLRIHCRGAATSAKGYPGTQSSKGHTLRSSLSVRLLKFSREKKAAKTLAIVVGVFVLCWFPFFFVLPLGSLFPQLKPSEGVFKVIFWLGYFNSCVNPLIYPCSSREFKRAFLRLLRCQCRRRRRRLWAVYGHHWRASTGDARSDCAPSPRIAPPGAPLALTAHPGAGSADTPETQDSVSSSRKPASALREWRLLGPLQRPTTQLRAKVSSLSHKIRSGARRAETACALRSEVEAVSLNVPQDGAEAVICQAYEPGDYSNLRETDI
T1 sequence (P43140 whole entry): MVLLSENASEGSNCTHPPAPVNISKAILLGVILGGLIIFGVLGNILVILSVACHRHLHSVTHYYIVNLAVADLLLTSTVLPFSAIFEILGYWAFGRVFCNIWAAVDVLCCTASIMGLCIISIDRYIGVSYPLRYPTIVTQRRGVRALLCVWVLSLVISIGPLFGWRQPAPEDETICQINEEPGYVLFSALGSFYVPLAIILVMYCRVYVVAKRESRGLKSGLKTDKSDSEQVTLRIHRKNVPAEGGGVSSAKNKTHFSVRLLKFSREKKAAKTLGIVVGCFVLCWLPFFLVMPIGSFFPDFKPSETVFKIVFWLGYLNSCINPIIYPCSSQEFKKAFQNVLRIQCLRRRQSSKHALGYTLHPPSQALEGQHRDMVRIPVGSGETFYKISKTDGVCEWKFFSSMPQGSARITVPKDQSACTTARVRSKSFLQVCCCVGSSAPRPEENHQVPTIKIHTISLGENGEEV
The assay can be described thus: Binding affinity towards Alpha-1 adrenergic receptor measured by displacement of [3H]prazosin from rat brain cortex membranes. It is filed as cell membranes, Membrane. In short, it runs like this:
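Triplicate competition binding against 0.2-0.25 nM [³H]prazosin in Tris buffer pH 7.4, 30 min at room temperature. Competitor range 0.1-200 nM. Nonspecific binding defined with 10 µM phentolamine. Reaction stopped by GF/B filtration with two cold Tris washes. Membrane protein 300-400 µg per assay. Ki calculated from the data; mean ± SEM of 3-6 experiments.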
In general terms: Loss of bound radioactivity is the signal in a displacement assay; it reports binding, not function.

Assay [2] can be described thus: Selectivity ratio for binding affinity towards alpha2 and alpha-1 adrenoceptors. In short, it runs like this: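 Ratio of α2 Ki ([³H]clonidine binding) to α1 Ki ([³H]prazosin binding), both measured in rat cortical membrane competition assays.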
In assay [3] the target is T2, Adrenergic receptor alpha-2 (Rattus norvegicus, UniProt P22086+P19328+P22909).
T2 sequence (P22086 whole entry): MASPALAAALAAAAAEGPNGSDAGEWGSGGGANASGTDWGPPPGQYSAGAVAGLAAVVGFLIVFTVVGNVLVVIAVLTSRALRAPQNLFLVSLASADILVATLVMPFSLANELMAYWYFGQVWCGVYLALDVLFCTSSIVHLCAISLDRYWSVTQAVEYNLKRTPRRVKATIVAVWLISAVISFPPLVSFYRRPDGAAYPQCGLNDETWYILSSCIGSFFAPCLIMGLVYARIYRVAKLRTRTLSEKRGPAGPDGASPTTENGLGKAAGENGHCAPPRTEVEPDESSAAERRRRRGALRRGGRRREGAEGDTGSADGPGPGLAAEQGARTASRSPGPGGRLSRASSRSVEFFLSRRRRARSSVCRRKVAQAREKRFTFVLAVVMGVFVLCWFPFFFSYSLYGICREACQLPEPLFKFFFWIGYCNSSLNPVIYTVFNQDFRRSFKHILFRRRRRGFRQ
T2 sequence (P19328 whole entry): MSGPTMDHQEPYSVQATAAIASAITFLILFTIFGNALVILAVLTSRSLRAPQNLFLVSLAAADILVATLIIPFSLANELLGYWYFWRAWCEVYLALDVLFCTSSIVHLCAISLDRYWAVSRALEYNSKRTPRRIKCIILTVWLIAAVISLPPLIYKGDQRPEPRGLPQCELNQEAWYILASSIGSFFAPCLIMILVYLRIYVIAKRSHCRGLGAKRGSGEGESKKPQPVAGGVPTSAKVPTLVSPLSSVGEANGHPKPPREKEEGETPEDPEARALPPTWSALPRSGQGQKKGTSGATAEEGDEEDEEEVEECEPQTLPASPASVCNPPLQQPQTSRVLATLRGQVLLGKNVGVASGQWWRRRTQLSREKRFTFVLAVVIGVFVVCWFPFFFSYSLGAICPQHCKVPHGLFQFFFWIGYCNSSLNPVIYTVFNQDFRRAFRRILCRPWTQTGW
T2 sequence (P22909 whole entry): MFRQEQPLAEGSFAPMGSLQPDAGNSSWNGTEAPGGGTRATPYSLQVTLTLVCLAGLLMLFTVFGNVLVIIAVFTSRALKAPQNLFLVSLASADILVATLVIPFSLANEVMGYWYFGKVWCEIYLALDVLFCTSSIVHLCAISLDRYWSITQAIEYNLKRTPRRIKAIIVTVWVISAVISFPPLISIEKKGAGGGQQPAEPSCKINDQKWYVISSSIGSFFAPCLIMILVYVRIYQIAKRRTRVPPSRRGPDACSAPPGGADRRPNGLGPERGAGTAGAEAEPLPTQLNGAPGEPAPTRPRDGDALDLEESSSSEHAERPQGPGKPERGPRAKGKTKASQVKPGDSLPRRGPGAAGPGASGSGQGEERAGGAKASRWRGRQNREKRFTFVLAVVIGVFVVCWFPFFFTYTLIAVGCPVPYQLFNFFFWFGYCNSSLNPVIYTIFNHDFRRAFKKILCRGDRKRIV
The assay can be described thus: Displacement of clonidine from Alpha-2 adrenergic receptor in rat brain cortex. It is filed as tissue-based. In outline:
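α2 competition binding run in triplicate with 1 nM [³H]clonidine plus 10 mM MgCl₂ in Tris pH 7.4, 30 min at room temperature. Test compounds at 1-100 µM. Nonspecific binding defined with 10 µM clonidine. Membranes collected on GF/B filters and washed twice with cold Tris. Protein 300-400 µg per assay. Ki given as mean ± SEM of 3-6 experiments.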

For `Cn1c(=O)n2c(Br)c(CN3CCN(c4ccccc4Cl)CC3)nc2c2ccccc21`, the inhibitory constant (Ki) in assay [1] is above 10 µM.

In assay [1], `Oc1nc2ccccc2c2nc(Br)c(CN3CCN(c4ccccc4Cl)CC3)n12` displayed a Ki above 10 µM.

Take `Cn1c(=O)n2cc(CN3CCN(c4ccccc4Cl)CC3)nc2c2ccccc21`: the Ratio in assay [2] was determined as 36. The Ki amounted to 0.0141 µM in assay [1] and 0.513 µM in assay [3].

Compound `COc1ccccc1N1CCN(Cc2c(Br)sc3nc4ccccc4c(=O)n23)CC1` returned a Ki in assay [1] above 10 µM.

`COc1ccccc1N1CCN(Cc2nc3c4ccccc4n(C)c(=O)n3c2Br)CC1` showed a Ki in assay [1] above 10 µM.

`COc1ccccc1N1CCN(Cc2c(Br)nc3c4ccccc4n(C)c(=O)n23)CC1` showed an inhibition constant Ki in assay [1] above 10 µM.

Compound `COc1ccccc1N1CCN(Cc2c(Br)nc3c4ccccc4nc(O)n23)CC1` had an inhibition constant Ki in assay [1] above 10 µM.

`COc1ccccc1N1CCN(Cc2cn3c(=O)n(C)c4ccccc4c3n2)CC1`: the Ratio in assay [2] was 499. The inhibition constant (Ki) in assay [1] was 0.0065 µM; in assay [3], 3.25 µM.

As to `Oc1nc2ccccc2c2nc(CN3CCN(c4ccccc4Cl)CC3)cn12`, the Ratio in assay [2] came out at 486. Further, the results for the inhibitory constant (Ki) in assay [1] and in assay [3] were 0.00929 µM and 4.51 µM, respectively.

Consider `COc1ccccc1N1CCN(Cc2csc3nc4ccccc4c(=O)n23)CC1`, for which, in assay [1], the Ki was above 10 µM.

With `O=c1c2ccccc2nc2scc(CN3CCN(c4ccccc4Cl)CC3)n12`, the Ki in assay [1] is above 10 µM.

For `Cn1c(=O)n2c(CN3CCN(c4ccccc4Cl)CC3)cnc2c2ccccc21`, the Ratio in assay [2] turned out to be 123. In addition, the Ki is 0.00428 µM in assay [1] and 0.525 µM in assay [3].

In assay [1], `COc1ccccc1N1CCN(CC2CN=C3Nc4ccccc4C(=O)N32)CC1` (stereo not given) displayed a Ki of 0.186 µM. This lies in the sub-micromolar range.

Regarding `COc1ccccc1N1CCN(CC2CN=C3Nc4ccccc4S(=O)(=O)N32)CC1` (stereo not given), the Ratio in assay [2] was 93. For the same compound, the Ki in assay [1] turned out to be 0.00495 µM; in assay [3], 0.46 µM.

Regarding `COc1ccccc1N1CCN(CC2CSc3nc4ccccc4c(=O)n32)CC1` (stereo not given), in assay [1], the inhibitory constant (Ki) is above 10 µM.

In the case of `O=S1(=O)c2ccccc2NC2=NCC(CN3CCN(c4ccccc4Cl)CC3)N21` (stereo not given), the Ratio in assay [2] turned out to be 194. In addition, the inhibitory constant (Ki) in assay [1] amounted to 0.0118 µM; in assay [3], 2.29 µM.

In turn, `Cn1c(=O)n2c(CN3CCN(c4ccccc4Cl)CC3)c(Br)nc2c2ccccc21` yielded a Ki in assay [1] above 10 µM.

As for `Oc1nc2ccccc2c2nc(CN3CCN(c4ccccc4Cl)CC3)c(Br)n12`, the Ki in assay [1] was above 10 µM.

In the case of `COc1ccccc1N1CCN(Cc2nc3c4ccccc4nc(O)n3c2Br)CC1`, in assay [1], the Ki is above 10 µM.

`O=c1c2ccccc2nc2sc(Br)c(CN3CCN(c4ccccc4Cl)CC3)n12` gave a Ki in assay [1] above 10 µM.

Turning to `COc1ccccc1N1CCN(Cc2cnc3c4ccccc4n(C)c(=O)n23)CC1`, the Ratio in assay [2] turned out to be 506. Besides, the Ki in assay [1] was found to be 0.0061 µM; in assay [3], 3.09 µM.

Usually Ki stands for a measure of affinity in units of concentration, obtained from inhibition or displacement.
